Among the data in ChEMBL document CHEMBL1123845 (J Med Chem, 1987) are IC50 and inhibition values, retold here.

What all share (format): cell-based
The target of assay [1] is T1, Polyunsaturated fatty acid 5-lipoxygenase (Rattus norvegicus, UniProt P12527).
T1 sequence (P12527 whole entry): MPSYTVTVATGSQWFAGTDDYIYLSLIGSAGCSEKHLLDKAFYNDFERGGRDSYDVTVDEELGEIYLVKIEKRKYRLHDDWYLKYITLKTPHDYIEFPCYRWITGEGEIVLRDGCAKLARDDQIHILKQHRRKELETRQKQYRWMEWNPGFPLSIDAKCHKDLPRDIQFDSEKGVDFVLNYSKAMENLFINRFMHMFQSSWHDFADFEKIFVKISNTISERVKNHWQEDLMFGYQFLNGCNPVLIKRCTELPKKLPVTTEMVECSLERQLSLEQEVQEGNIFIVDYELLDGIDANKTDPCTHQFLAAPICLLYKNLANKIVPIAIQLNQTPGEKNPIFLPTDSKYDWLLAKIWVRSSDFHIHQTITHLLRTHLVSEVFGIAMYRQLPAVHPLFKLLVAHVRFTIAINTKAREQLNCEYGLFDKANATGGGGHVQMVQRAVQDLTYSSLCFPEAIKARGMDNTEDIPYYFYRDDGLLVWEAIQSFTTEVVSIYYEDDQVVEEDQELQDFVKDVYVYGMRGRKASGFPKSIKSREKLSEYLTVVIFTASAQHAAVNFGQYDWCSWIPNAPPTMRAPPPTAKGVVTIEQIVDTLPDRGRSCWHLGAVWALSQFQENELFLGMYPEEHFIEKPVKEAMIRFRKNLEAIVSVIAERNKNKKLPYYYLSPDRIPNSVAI
Briefly: Inhibition of rat basophilic leukemia-1 (RBL-1) 5-lipoxygenase. The gist of the method: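 Enzyme source: 20000g supernatant of sonicated RBL-1 cells (1.5 × 10⁶ cell equivalents) in pH 6.8 BES/PIPES buffer with EDTA, CaCl₂ and NaCl. Compound or 2% DMSO vehicle preincubated 20 min at 37 °C. Acid stop, ether extraction, then TLC. [¹⁴C]5-HETE counted and corrected by [³H]-5-HETE recovery.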

Assay [2] addresses T2, Polyunsaturated fatty acid 5-lipoxygenase (Rattus norvegicus) (UniProt P12527).
T2 sequence (whole entry): T1 sequence (P12527 whole entry)
Briefly: Compound was evaluated for the inhibition of rat basophilic leukemia-1 (RBL-1) 5-Lipoxygenase at 33 uM. In short, it runs like this: (§1)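 Enzyme source: 20000g supernatant of sonicated RBL-1 cells (1.5 × 10⁶ cell equivalents) in pH 6.8 BES/PIPES buffer with EDTA, CaCl₂ and NaCl. Compound or 2% DMSO vehicle preincubated 20 min at 37 °C. Reaction started with 66 μM arachidonic acid carrying [¹⁴C] tracer and run 5 min. Acid stop, ether extraction, then TLC. [¹⁴C]5-HETE counted and corrected by [³H]-5-HETE recovery.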

Assay [3] deals with T2, Polyunsaturated fatty acid 5-lipoxygenase (Rattus norvegicus). Briefly: (§2) Compound was evaluated for the inhibition of rat basophilic leukemia-1 (RBL-1) 5-Lipoxygenase at 100 uM; NS = no significant activity. In short, it runs like this:
as §1

The target is the same in assay [4]. Briefly: Compound was evaluated for the inhibition of rat basophilic leukemia-1 (RBL-1) 5-Lipoxygenase at 300 uM. The gist of the method:
as §1

The target is the same in assay [5]. Briefly: Compound was evaluated for the inhibition of rat basophilic leukemia-1 (RBL-1) 5-Lipoxygenase at 30 uM. The gist of the method:
as §1

For assay [6] the target is unchanged. Briefly: Inhibition of rat basophilic leukemia-1 (RBL-1) 5-Lipoxygenase at 100 uM. In short, it runs like this: as §1
Assay [7] deals with T1, Polyunsaturated fatty acid 5-lipoxygenase. Described as §2. In short, it runs like this: as §1
Assay [8] addresses T2, Polyunsaturated fatty acid 5-lipoxygenase (Rattus norvegicus). Briefly: Compound was evaluated for the inhibition of rat basophilic leukemia-1 (RBL-1) 5-Lipoxygenase at 40 uM. The gist of the method: as §1
The target is the same in assay [9]. Briefly: Compound was evaluated for the inhibition of rat basophilic leukemia-1 (RBL-1) 5-Lipoxygenase at 10 uM. The gist of the method:
as §1

Assay [10] has the same target. Briefly: Compound was evaluated for the inhibition of rat basophilic leukemia-1 (RBL-1) 5-Lipoxygenase at 75 uM. The gist of the method:
as §1

Molecules are shown by their SMILES. Calls of active or inactive are those of the source. The calls are words filed in the database; no cut-off is given here.

What is called IC50 is the midpoint of a concentration-inhibition curve. Higher therefore signals weaker potency in that assay. In general, inhibition refers to the share of the control response that was lost under treatment.

For `CCCCC[C@H](O)/C=C/C=C\C/C=C\C/C=C\CCCCCC(=O)OC`, in assay [1], the midpoint of inhibition, the IC50, lay at 6.5 µM.
The compound `CCCCC[C@H](O)/C=C/C=C\C/C=C/CCCCC(=O)O` gave an IC50 in assay [1] of 29 µM.
In turn, `CCCCCC(/C=C/C=C\CCCCCCCCCC(=O)O)OC(C)=O` (stereo not given) came in with an IC50 in assay [1] of 76 µM.
`CCCCCC1/C=C/C#CCCCCCCCCCC(=O)O1` (stereo not given) registered an inhibition in assay [2] of 16%.
As for `O=C(O)CCCCCCCCCC#C/C=C/C(O)CCCCC(=O)O` (stereo not given), in assay [3], the inhibition result is “inactive”.
The compound `CCCCCC(O)/C=C/C#CCCCCCCCCC(=O)O` (stereo not given) had an IC50 in assay [1] of 73 µM.
Consider `CCCCCC(O)/C=C/C=C\CCCCCCCCCC(=O)O` (stereo not given), for which the IC50 in assay [1] was determined as 35 µM.
In [4], `CCCCC[C@H](O)/C=C/C=C\CCCCCCCC(=O)OC` showed an inhibition of 34%.
Consider `CCCCCC(O)/C=C/C=C/CCCCCCCCCC(=O)O` (stereo not given), for which the inhibition in assay [5] turned out to be 33%.
In turn, `CCCCC[C@H](O)/C=C/C=C\CCCCCCCCCC(=O)O` came in with an IC50 in assay [1] of 26 µM.
`CCCCCC/C=C/C#CCCCCCCCCCC(=O)O` gave an inhibition in [6] of 48%.
With `CCCCCC(O)C#CC#CCCCCCCCCCC(=O)O` (stereo not given), in assay [1], the half-maximal inhibitory concentration (IC50) is 27 µM. In other words, the double-digit micromolar range.
Consider `CCCCCC(O)/C=C/C#CCCCCCCCCCCC(=O)O` (stereo not given), for which the inhibition in assay [5] worked out at 24%.
Regarding `CCCCCC/C=C/C#CCCCCCCCCC(=O)O`, the inhibition in assay [5] turned out to be 33%.
In the case of `O=C(O)CCCCCCCCC/C=C/C=C/C(O)CC1CCCC1` (stereo not given), in [1], inhibition was half-maximal at 61 µM (IC50).
In assay [6], `CCCCCC(O)/C=C/C#CCCCCCCC(=O)O` (stereo not given) returned an inhibition of 18%.
Take `CCCCCC(O)/C=C/C#CCCCCC(=O)O` (stereo not given): the inhibition entry in assay [3] was “inactive”.
For the compound `CCCCCC(O)/C=C/C#CCCCCCCCCCC(=O)N(CC)CC` (stereo not given), the inhibition in assay [5] is 49%.
In the case of `CCCCCC(O)/C=C\C=C\CCCCCCCCCC(=O)O` (stereo not given), 58 µM corresponded to half-maximal inhibition in assay [1] (IC50).
In assay [1], `CCCCC/C=C\C/C=C\C/C=C\C=C\C1CCCC(=O)O1` (stereo not given) came in with an IC50 of 23 µM.
`CCCCC[C@H](O)/C=C/C=C\C/C=C\C/C=C\CCCCCC(=O)O` came in with an IC50 in [1] of 62 µM.
In turn, `CCCCCC(O)/C=C/C#CCCCCCCCCCC(=O)O` (stereo not given) displayed an IC50 in [1] of 66 µM. This IC50 and that of the compound before are within 1.5-fold of each other.
On the same count and under the same terms, the same measure for `CCCC(O)/C=C/C=C/CCCCCCCCCC(=O)O` (stereo not given): 160 µM.
Turning to `CCCCC[C@H](O)/C=C/C=C\C/C=C\C=C\C1CCCC(=O)O1` (stereo not given in full), the IC50 in [1] turned out to be 25 µM.
With `CCCCC[C@H](O)CCCCCCCCCCCCCC(=O)O`, the inhibition result in assay [3] is “inactive”.
Consider `CCCCC[C@H](O)/C=C\C=C/C/C=C\CCCCCCC(=O)O`, for which the IC50 in [1] stood at 77 µM.
The same measure, in the same setting: next, `CCCCCC(=O)/C=C/C=C\C/C=C\C/C=C\CCCC(=O)O`: 26 µM.
For `CCCCCC(O)C#C/C=C/CCCCCCCCCC(=O)O` (stereo not given), the inhibition in assay [6] is 30%.
In the case of `CCCCC[C@@H](/C=C/C=C\C/C=C\C/C=C\CCCC(=O)O)OO`, in assay [1], 3.4 µM corresponded to half-maximal inhibition (IC50).
`CCCC(O)/C=C/C#CCCCCCCCCCC(=O)O` (stereo not given) came in with an IC50 in assay [1] of 260 µM.
`CCCCCC(O)/C=C/C=C/CCCCCCCCCCC(=O)O` (stereo not given) gave an inhibition in [5] of 41%.
As to `CCCCCC(/C=C/C#CCCCCCCCCCC(=O)O)OC(C)=O` (stereo not given), in [6], the inhibition was 40%.
For the compound `CCCCC[C@H](O)/C=C/C=C\CCCCCCCC(=O)O`, in assay [1], the IC50 is 82 µM. That is a double-digit micromolar value.
In turn, `CCCCCC(O)/C=C/C#CCCCCCCCC(=O)O` (stereo not given) returned an inhibition in [6] of 24%.
Regarding `CCCCCC(O)/C=C/C#CCCCCCC(=O)O` (stereo not given), the inhibition entry in [3] was “inactive”.
Take `CCCCC/C=C\C/C=C\C/C=C\C=C\C(O)CCCC(=O)O` (stereo not given): in assay [1], half-maximal inhibition (IC50) required 77 µM.
For the compound `CCCCCC(O)/C=C/C=C/CCCCC(=O)O` (stereo not given), the IC50 entry in assay [7] was “Not Active”.
The compound `CCCCC[C@H](O)/C=C/C=C\CCCCCCCCCC(=O)N(CC)CC` returned an inhibition in [5] of 39%.
Consider `CCCCCC(O)/C=C\C=C/CCCCCCCCCC(=O)O` (stereo not given), for which the inhibition in assay [6] was determined as 44%.
`CCCCCCC(O)/C=C/C=C/CCCCCCCCCC(=O)O` (stereo not given) showed an inhibition in [8] of 49%.
In [4], `CCCCC[C@H](O)/C=C/C=C\CCCCCCCCCC(=O)OC` came in with an inhibition of 34%.
On to `CCCCCC(O)/C=C/C=C/CCCCCCCCC(=O)O` (stereo not given), for which the inhibition in [6] turned out to be 39%.
Consider `CCCCC[C@H](O)/C=C/C=C\C/C=C\C/C=C\CCCC(=O)OC`, for which 64 µM corresponded to half-maximal inhibition in assay [1] (IC50).
In the case of `O=C(O)CCCCCCCCC/C=C\C=C\C(O)CCCCCO` (stereo not given), the inhibition in [6] is 46%.
With `COC(=O)CCCCC(O)/C=C/C#CCCCCCCCCCC(=O)O` (stereo not given), the inhibition in assay [6] was 22%.
The compound `CCCCCC(=O)/C=C/C=C\CCCCCCCCCC(=O)O` yielded an IC50 in [1] of 55 µM. In other words, the double-digit micromolar range.
Turning to `CCCCCC/C=C/C=C\CCCCCCCCCC(=O)O`, the inhibition in assay [6] came out at 16%.
On the same count and under the same terms, the same measure for `CCCCCC1/C=C/C=C\CCCCCCCCCC(=O)O1` (stereo not given): 42%.
For the compound `CCCCC[C@@H](/C=C/C=C\C/C=C\C/C=C\CCCC(=O)OC)OC(C)=O`, it took 7.2 µM to reach half-maximal inhibition in assay [1] (IC50). This counts as single-digit micromolar.
Turning to `CCCCCC(O)/C=C/C=C/CCCCCCC(=O)O` (stereo not given), the inhibition in assay [9] came to 24%.
In assay [6], `CCCCCC(O)c1cccc(OCCCCCCCC(=O)O)c1` (stereo not given) yielded an inhibition of 23%.
`CCCCCC(O)CC/C=C\CCCCCCCCCC(=O)O` (stereo not given): the inhibition in assay [10] was 36%.
As for `CCCCC[C@H](O)/C=C/C=C\C/C=C\C/C=C\CCCC(=O)O` [ICOMUCRET], it took 7.3 µM to reach half-maximal inhibition in assay [1] (IC50). This counts as single-digit micromolar.
With `CCCCCCC(O)/C=C/C#CCCCCCCCCCC(=O)O` (stereo not given), the IC50 in assay [1] was found to be 32 µM.
With `CCCCC[C@@H](/C=C/C=C\C/C=C\C/C=C\CCCC(=O)O)OC(C)=O`, the IC50 in [1] amounted to 17 µM.
In turn, `O=C(O)CCCCCCCCCC#C/C=C/C(O)CC1CCCC1` (stereo not given) returned an IC50 in assay [1] of 82 µM.
For the compound `CCCC(O)/C=C/C#CCCCCCCCCC(=O)O` (stereo not given), the inhibition in assay [4] stood at 46%.
In turn, `CCCCC[C@H](O)/C=C/C=C\C/C=C\C=C\C(O)CCCC(=O)O` (stereo not given in full) displayed an IC50 in assay [1] of 270 µM.
`CCCCCC(O)/C=C/C=C/CCCCCC(=O)O` (stereo not given) registered an inhibition in assay [6] of 17%.
`COC(=O)CCCCC(O)/C=C/C=C/CCCCCCCCCC(=O)O` (stereo not given) yielded an inhibition in assay [6] of 31%.
